Active and inactive are the calls of the source.
Legend:
[1] = system: Trypanosoma cruzi; test: Antitrypanosomal activity against blood trypomastigote forms of Trypanosoma cruzi infected in BALB/c mouse assessed as decrease in anti-parasite antibodies level at 5 mg/kg, ip administered 7 days post infection once daily for 5 days measured after […] by ELISA relative to control; format: functional, organism-based; set-up: dose 5 mg/kg
Summary of the method: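 Female BALB/c mice (6–8 weeks) were infected ip; groups of four received ip treatment days 7–12 post-infection. Sera taken on days 40 and 90 were diluted 1:100 and run in ELISA against excreted Fe-SOD antigen from epimastigotes, read at 490 nm. Cutoff was the mean of negative controls plus 3 SD. The change was taken as absorbance on day 90 minus day 40.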

[2] = system: Mus musculus; test: Toxicity in BALB/c mouse assessed as mortality at 5 mg/kg, ip; format: organism-based; set-up: dose 5 mg/kg, route intraperitoneal; settings: in vivo
[3] = system: Trypanosoma cruzi; test: Antitrypanosomal activity against metacyclic forms of Trypanosoma cruzi infected in vero cells assessed as decrease in trypomastigotes at IC25 concentration after 12 hrs; format: functional; set-up: scale not given: the % may be the effect or the level left
Summary of the method: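 Vero cells were seeded at 1 × 10^5 per well on coverslips, grown 2 days, then infected with metacyclic forms at 10:1. Compounds at IC25 were added at infection for 12 h at 37 °C, 5% CO2, then washed out. Cultures were kept 10 days with medium renewed every 48 h. Trypomastigotes released into the medium were counted.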

[4] = Selectivity index, ratio of IC50 for african green monkey Vero cells to IC50 for epimastigote form of Trypanosoma cruzi; format: toxicity, cell-based; settings: Vero cells (versus epimastigote form of Trypanosoma cruzi), read-out: Ratio IC50
[5] = system: Trypanosoma cruzi; test: Antitrypanosomal activity against blood trypomastigote forms of Trypanosoma cruzi infected in BALB/c mouse assessed as decrease in parasitemia at 5 mg/kg, ip administered 7 days post infection once daily for 5 days measured after 40 days post infection by […] relative to control; format: functional; set-up: scale not given: the % may be the effect or the level left; settings: route intraperitoneal
Summary of the method: (§1)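 Female BALB/c mice (6–8 weeks, five per group) were infected ip with 1 × 10^3 bloodstream forms and treated ip in saline on days 7–12 post-infection; controls received vehicle. Every two days, 5 μL tail blood was diluted 1:15 in citrate/lysis buffer (pH 7.2) and parasites counted in a Neubauer chamber. Decrease is relative to the untreated infected group.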

[6] = system: Trypanosoma cruzi; test: Antitrypanosomal activity against Trypanosoma cruzi epimastigotes assessed as increase in vacuolization at IC25 concentration after 72 hrs by transmission electron microscopy; format: functional, organism-based
Summary of the method: (§2)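 Epimastigotes at 5 × 10^6 cells/mL were exposed to test compounds at their IC25 for 72 h. Morphology was assessed by transmission electron microscopy against untreated parasites.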

[7] = system: Trypanosoma cruzi; test: Antitrypanosomal activity against blood trypomastigote forms of Trypanosoma cruzi infected in BALB/c mouse assessed as decrease in parasitemia at 5 mg/kg, ip administered 7 days post infection once daily for 5 days measured on day 22 post infection by […] relative to control; format: functional, organism-based; set-up: dose 5 mg/kg; summary of the method: as §1
[8] = system: Trypanosoma cruzi; test: Antitrypanosomal activity against metacyclic forms of Trypanosoma cruzi infected in vero cells assessed as inhibition of infection at IC25 concentration after 12 hrs; format: functional
Summary of the method: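 Vero cells were seeded at 1 × 10^5 per well on coverslips, grown 2 days, and infected with metacyclic forms at 10:1, with compounds at IC25 present for 12 h at 37 °C. After washing, cultures were grown 10 days. Methanol-fixed, Giemsa-stained cells (>100 per sample) were scored for percent infected and amastigotes per cell. Results are means of four determinations.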

[9] = system: Trypanosoma cruzi; test: Antitrypanosomal activity against Trypanosoma cruzi epimastigotes assessed as undulating cytoplasm membrane at IC25 concentration after 72 hrs by transmission electron microscopy; format: functional, organism-based; summary of the method: as §2
[10] = system: Trypanosoma cruzi; test: Antitrypanosomal activity against epimastigote form of Trypanosoma cruzi assessed as inhibition of parasite growth; format: functional, organism-based
Summary of the method: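 Exponential-phase epimastigotes at 2 × 10^6 parasites/mL were exposed to 1, 10, 25, 50 and 100 μM compound in medium containing 0.01% DMSO. Parasites were counted by hemocytometer at 24, 48 and 72 h.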

[11] = system: Trypanosoma cruzi; test: Antitrypanosomal activity against Trypanosoma cruzi epimastigotes assessed as cytoplasmic membrane burst at IC25 concentration after 72 hrs by transmission electron microscopy; format: functional, organism-based; summary of the method: as §2
[12] = system: Trypanosoma cruzi; test: Antitrypanosomal activity against Trypanosoma cruzi epimastigotes assessed as shrinkage of the protozoa at IC25 concentration after 72 hrs by transmission electron microscopy; format: functional, organism-based; summary of the method: as §2
[13] = system: Trypanosoma cruzi; test: Antitrypanosomal activity against blood trypomastigote forms of Trypanosoma cruzi infected in BALB/c mouse assessed as mouse survival rate at 1 mg/kg, ip administered 7 days postinfection once daily for 5 days; format: functional
Summary of the method: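 T. cruzi Maracay strain; groups of five female BALB/c mice (6–8 weeks, 25–30 g) infected ip with 1 × 10³ bloodstream forms. Starting day 7 post-infection, ip dosing at 1 mg/kg/day in saline for five consecutive days; infected controls received vehicle. Mortality recorded over the study alongside parasitemia, which was counted every two days from tail blood in a Neubauer chamber.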

[14] = system: Vero; test: Cytotoxicity against african green monkey Vero cells assessed as cell viability after 72 hrs by FACS analysis; format: cell-based; settings: Chlorocebus sabaeus
[15] = system: Trypanosoma cruzi; test: Antitrypanosomal activity against Trypanosoma cruzi epimastigotes assessed as star-shaped and wavy cytoplasm membrane at IC25 concentration after 72 hrs by transmission electron microscopy; format: functional, organism-based; summary of the method: as §2
[16] = system: Trypanosoma cruzi; test: Antitrypanosomal activity against Trypanosoma cruzi epimastigotes assessed as dilated mitochondria at IC25 concentration after 72 hrs by transmission electron microscopy; format: functional, organism-based; summary of the method: as §2

Structure (SMILES) | Activity [1] | Activity [2] | Activity [3] [%] | selectivity ratio [4] | Activity [5] [%] | Activity [6] | Activity [7] | inhibition (INH) [8] [%] | Activity [9] | IC50 [10] [µM] | Activity [11] | Activity [12] | Activity [13] | IC50 [14] [µM] | Activity [15] | Activity [16] | survival at 1 mg/kg ([13]; route intraperitoneal) [%]
O=c1c(O[C@@H]2O[C@H](CO)[C@@H](O)[C@H](O)[C@H]2O)c(-c2ccc(O)cc2)oc2cc(O)cc(O)c12 [ASTRAGALIN] | Active | Non-toxic | 65 | 11.1 | 23 | Active | Active | 64 | Active | 15.7 | Active | Active | Active | 174 |  |  | 
CC(=O)OC[C@H]1O[C@@H](Oc2cc(OC(C)=O)c3c(=O)c(O[C@@H]4O[C@H](COC(C)=O)[C@@H](OC(C)=O)[C@H](OC(C)=O)[C@H]4OC(C)=O)c(-c4ccc(OC(C)=O)cc4)oc3c2)[C@H](OC(C)=O)[C@@H](OC(C)=O)[C@@H]1OC(C)=O [PAEONOSIDE DECAACETATE] | Active | Non-toxic | 85 | > 58.1 | 23 | Active | Active | 82 | Active | 17.2 | Active | Active | Active | > 1000 | Active |  | 
CC(=O)O[C@H]1[C@H](Oc2c(-c3ccc(O)c(O)c3)oc3cc(O[C@H]4O[C@H](C)[C@@H](O)[C@H](O)[C@@H]4O)cc(O)c3c2=O)O[C@H](CO)[C@@H](O)[C@@H]1O | Active | Non-toxic | 58 | > 36.6 | 23 | Active | Active | 65 |  | 27.3 |  | Active | Active | > 1000 |  |  | 
CC(=O)O[C@H]1[C@H](Oc2c(-c3ccc(O)cc3)oc3cc(O)cc(O)c3c2=O)O[C@H](CO)[C@@H](O)[C@@H]1O | Active | Non-toxic | 78 | 45.2 | 23 | Active | Active | 88 | Active | 6.5 | Active | Active | Active | 294 |  | Active | 
CC(=O)OC[C@H]1O[C@@H](Oc2c(-c3ccc(OC(C)=O)cc3)oc3cc(OC(C)=O)cc(OC(C)=O)c3c2=O)[C@H](OC(C)=O)[C@@H](OC(C)=O)[C@@H]1OC(C)=O [ASTRAGALIN HEPTAACETATE] | Active | Non-toxic | 95 | 205 | 23 | Active | Active | 91 |  | 0.8 |  | Active | Active | 164 |  |  | 
CC(=O)O[C@H]1[C@H](Oc2c(-c3ccc(O)cc3)oc3cc(O[C@@H]4O[C@H](CO)[C@@H](O)[C@H](O)[C@H]4O)cc(O)c3c2=O)O[C@H](CO)[C@@H](O)[C@@H]1O | Active | Non-toxic | 77 | > 46.1 | 23 | Active | Active | 85 |  | 21.7 |  | Active | Active | > 1000 |  |  | 
O=C(Cn1ccnc1[N+](=O)[O-])NCc1ccccc1 [BENZNIDAZOLE] |  |  | 37 |  |  |  |  | 39 |  |  |  |  |  |  |  |  | 80
C[C@H]1O[C@H](Oc2cc(O)c3c(=O)c(O[C@@H]4O[C@H](CO)[C@@H](O)[C@H](O)[C@H]4O)c(-c4ccc(O)c(O)c4)oc3c2)[C@@H](O)[C@@H](O)[C@@H]1O [PETIOLAROSIDE] | Active | Non-toxic | 72 | > 33 | 23 | Active | Active | 68 |  | 30.3 |  | Active | Active | > 1000 |  |  | 

— ChEMBL document CHEMBL1772982, “In vitro and in vivo trypanocidal activity of flavonoids from Delphinium staphisagria against Chagas disease” (J Nat Prod, 2011)
